In ChEMBL document CHEMBL1134561, “6-Substituted-4-(3-bromophenylamino)quinazolines as putative irreversible inhibitors of the epidermal growth factor receptor (EGFR) and human epidermal growth factor receptor (HER-2) tyrosine kinases with enhanced antitumor activity” (J Med Chem, 2001):

Experiments:
[1] = target: Epidermal growth factor receptor (Homo sapiens, UniProt P00533); assay: Inhibition of epidermal growth factor receptor using enzyme assay
[2] = system: SK-BR-3; assay: Inhibition of cell growth of SKBr3 cell lines using cell-based assay; type: functional; conditions: Homo sapiens
Summary of the method: (§1)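 Cells kept in RPMI-1640 with 5% fetal bovine serum and plated at 5.0 × 10^4/mL. Next day they were dosed at 0.5, 5, 50, 500 and 5000 ng/mL and cultured 2 days. Survival was read by sulforhodamine B. IC50 is the concentration inhibiting growth by 50%, taken from the five-point dose-response curve.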

[3] = system: A-431; assay: Inhibition of cell growth of human epidermoid carcinoma xenograft (A431) model using cell based assay; type: functional
[4] = target: Receptor tyrosine-protein kinase erbB-2 (Homo sapiens, UniProt P04626); assay: Inhibition of human epidermal growth factor receptor (HER-2) using enzyme assay
Chain of Receptor tyrosine-protein kinase erbB-2 (P04626 whole entry, the tested form may be a part): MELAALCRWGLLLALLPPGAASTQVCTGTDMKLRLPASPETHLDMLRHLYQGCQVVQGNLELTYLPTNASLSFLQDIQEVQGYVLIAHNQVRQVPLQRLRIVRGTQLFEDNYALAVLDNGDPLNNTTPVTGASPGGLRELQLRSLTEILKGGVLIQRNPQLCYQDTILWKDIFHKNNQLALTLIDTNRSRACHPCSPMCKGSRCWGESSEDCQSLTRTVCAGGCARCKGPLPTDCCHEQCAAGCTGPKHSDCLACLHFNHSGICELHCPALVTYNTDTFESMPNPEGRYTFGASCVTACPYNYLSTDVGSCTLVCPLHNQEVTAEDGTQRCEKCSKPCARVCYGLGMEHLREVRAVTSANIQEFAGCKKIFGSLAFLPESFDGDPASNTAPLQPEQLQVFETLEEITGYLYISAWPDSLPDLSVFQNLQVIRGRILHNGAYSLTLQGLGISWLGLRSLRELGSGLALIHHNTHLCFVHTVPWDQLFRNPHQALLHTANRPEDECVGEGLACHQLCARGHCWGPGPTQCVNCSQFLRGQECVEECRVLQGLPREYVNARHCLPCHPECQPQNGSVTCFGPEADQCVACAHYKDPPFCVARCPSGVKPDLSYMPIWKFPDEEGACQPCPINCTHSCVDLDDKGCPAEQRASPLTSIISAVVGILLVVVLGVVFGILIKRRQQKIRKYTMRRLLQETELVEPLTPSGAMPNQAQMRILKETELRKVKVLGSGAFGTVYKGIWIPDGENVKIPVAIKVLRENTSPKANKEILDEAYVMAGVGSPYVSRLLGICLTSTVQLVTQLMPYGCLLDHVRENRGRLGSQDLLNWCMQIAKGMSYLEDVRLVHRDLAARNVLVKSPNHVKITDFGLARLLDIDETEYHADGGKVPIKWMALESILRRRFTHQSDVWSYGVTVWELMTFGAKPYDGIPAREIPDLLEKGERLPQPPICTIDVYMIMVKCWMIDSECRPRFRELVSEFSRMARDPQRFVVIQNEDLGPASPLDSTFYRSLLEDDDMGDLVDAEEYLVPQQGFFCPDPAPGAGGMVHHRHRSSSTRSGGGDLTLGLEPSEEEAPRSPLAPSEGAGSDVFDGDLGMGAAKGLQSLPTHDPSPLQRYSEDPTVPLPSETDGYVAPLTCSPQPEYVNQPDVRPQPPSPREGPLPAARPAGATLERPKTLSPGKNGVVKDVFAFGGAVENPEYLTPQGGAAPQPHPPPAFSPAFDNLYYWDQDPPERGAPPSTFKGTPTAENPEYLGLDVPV
Summary of the method: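 His6-tagged HER-2 cytoplasmic domain was expressed in Sf-9 cells and purified on Ni-NTA (about 80% pure). Enzyme (12.5 ng/well) was preincubated with compound 10 min at room temperature in HEPES pH 7.4. Autophosphorylation ran 1 h with MnCl2/Na3VO4/DTT buffer plus 0.1 mM ATP–50 mM MgCl2 (as added). Europium anti-phosphotyrosine time-resolved fluorescence was read at 340/615 nm. IC50 came from eight concentrations, mean of duplicates.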

[5] = system: SW-620; assay: Inhibition of cell growth of SW620 cell lines using cell-based assay; type: functional; conditions: Homo sapiens; summary of the method: as §1
[6] = system: A-431; assay: Inhibition of human epidermoid carcinoma xenograft (A431) tumor growth; type: functional, cell-based
Summary of the method: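 Female athymic nu/nu mice received 5 × 10^6 A431 cells sc in the flank. At 80–120 mg tumor mass they were randomized, 10 per group. Dosing was oral, once daily on days 1–10, 40 mg/kg in 0.2% Klucel, with a vehicle control. Tumor mass [(length × width²)/2] was measured every 7 days from day 8 to 29. Relative growth is versus day 0, compared by Student t-test of log values.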

Chain of Epidermal growth factor receptor (P00533 whole entry): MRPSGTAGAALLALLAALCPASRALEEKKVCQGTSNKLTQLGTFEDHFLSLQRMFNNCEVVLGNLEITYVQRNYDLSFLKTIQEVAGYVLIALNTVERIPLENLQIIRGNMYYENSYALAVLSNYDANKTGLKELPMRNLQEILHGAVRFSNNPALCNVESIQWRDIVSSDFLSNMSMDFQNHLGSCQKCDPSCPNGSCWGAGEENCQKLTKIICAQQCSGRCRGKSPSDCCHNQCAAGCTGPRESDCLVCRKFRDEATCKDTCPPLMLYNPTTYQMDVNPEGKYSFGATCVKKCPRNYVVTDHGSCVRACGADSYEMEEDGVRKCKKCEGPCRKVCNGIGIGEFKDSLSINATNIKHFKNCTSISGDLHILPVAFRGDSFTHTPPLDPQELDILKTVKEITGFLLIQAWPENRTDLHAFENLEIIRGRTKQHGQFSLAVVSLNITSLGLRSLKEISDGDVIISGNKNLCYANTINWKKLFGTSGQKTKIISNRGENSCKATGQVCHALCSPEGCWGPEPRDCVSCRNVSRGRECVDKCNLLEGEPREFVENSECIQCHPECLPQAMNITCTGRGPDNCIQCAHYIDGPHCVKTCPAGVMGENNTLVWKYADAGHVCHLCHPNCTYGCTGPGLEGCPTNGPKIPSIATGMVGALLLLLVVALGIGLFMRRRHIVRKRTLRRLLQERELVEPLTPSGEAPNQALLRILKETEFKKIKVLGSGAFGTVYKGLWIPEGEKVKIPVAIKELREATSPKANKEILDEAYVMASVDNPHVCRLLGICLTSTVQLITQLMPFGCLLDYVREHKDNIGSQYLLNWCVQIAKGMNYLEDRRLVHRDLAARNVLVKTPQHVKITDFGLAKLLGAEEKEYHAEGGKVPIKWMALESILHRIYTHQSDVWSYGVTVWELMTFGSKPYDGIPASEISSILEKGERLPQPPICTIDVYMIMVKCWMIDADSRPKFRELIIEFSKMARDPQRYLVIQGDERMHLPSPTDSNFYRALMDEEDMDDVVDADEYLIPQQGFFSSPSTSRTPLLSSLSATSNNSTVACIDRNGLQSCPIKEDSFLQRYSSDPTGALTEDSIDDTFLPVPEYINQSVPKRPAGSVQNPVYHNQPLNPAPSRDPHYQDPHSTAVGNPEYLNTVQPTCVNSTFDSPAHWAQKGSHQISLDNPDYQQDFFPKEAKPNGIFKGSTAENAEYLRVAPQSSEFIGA

Row | SMILES | IC50 [1] [nM] | IC50 [2] [nM] | IC50 [3] [nM] | IC50 [4] [nM] | IC50 [5] [nM] | IC50 [6] [nM]
1 | COC[C@@H]1CCCN1C/C=C\C(=O)Nc1ccc2ncnc(Nc3cccc(Br)c3)c2c1 | 194 | 13 | 353 | 2920 | 2860 | –
2 | COC[C@@H]1CCCN1C/C=C/C(=O)Nc1ccc2ncnc(Nc3cccc(Br)c3)c2c1 | 131 | 2 | 222 | 1910 | 2620 | –
3 | C=CC(=O)Nc1ccc2ncnc(Nc3cccc(Br)c3)c2c1 | – | 15 | – | 114 | 4130 | 95
4 | O=C(/C=C/CN1CCOCC1)Nc1ccc2ncnc(Nc3cccc(Br)c3)c2c1 | 74 | 13 | 1890 | 2780 | 10700 | –
5 | COCCOCC#CC(=O)Nc1ccc2ncnc(Nc3cccc(Br)c3)c2c1 | 65 | 9 | 77 | 116 | 945 | –
6 | CCCN(CC#CC(=O)Nc1ccc2ncnc(Nc3cccc(Br)c3)c2c1)CCC | 62 | 2 | 42 | 177 | 198 | –
7 | CCN(CC)CC#CC(=O)Nc1ccc2ncnc(Nc3cccc(Br)c3)c2c1 | 12 | 6 | 111 | 38 | 610 | –
8 | O=C(C#CCN1CCSCC1)Nc1ccc2ncnc(Nc3cccc(Br)c3)c2c1 | 95 | 2 | 83 | 124 | 581 | –
9 | C/C=C\C(=O)Nc1ccc2ncnc(Nc3cccc(Br)c3)c2c1 | – | 742 | – | 21700 | 12500 | –
10 | CN(C)CC#CC(=O)Nc1ccc2ncnc(Nc3cccc(Br)c3)c2c1 | – | 11 | – | 14 | 530 | –
11 | C=CCN(C)CC#CC(=O)Nc1ccc2ncnc(Nc3cccc(Br)c3)c2c1 | 71 | 1 | – | 85 | 289 | 33
12 | COC[C@H]1CCCN1C/C=C/C(=O)Nc1ccc2ncnc(Nc3cccc(Br)c3)c2c1 | 85 | 1 | 616 | 733 | 10100 | –
13 | COCCN(C)C/C=C/C(=O)Nc1ccc2ncnc(Nc3cccc(Br)c3)c2c1 | 62 | 3 | 564 | 634 | 5890 | –
14 | O=C(C#CCN1CCCCC1)Nc1ccc2ncnc(Nc3cccc(Br)c3)c2c1 | 57 | 2 | 32 | 73 | 302 | –
15 | COCC#CC(=O)Nc1ccc2ncnc(Nc3cccc(Br)c3)c2c1 | 9 | 46 | 268 | 33 | 1730 | –
16 | CN(C)/C=C/C(=O)Nc1ccc2ncnc(Nc3cccc(Br)c3)c2c1 | 250 | 1760 | – | 25700 | 12100 | 2100
17 | CC(C)N(C)CC#CC(=O)Nc1ccc2ncnc(Nc3cccc(Br)c3)c2c1 | 85 | 4 | 77 | 113 | 232 | –
18 | CC#CC(=O)Nc1ccc2ncnc(Nc3cccc(Br)c3)c2c1 | – | 17 | – | 378 | 1500 | –
19 | CCN(CC)C/C=C/C(=O)Nc1ccc2ncnc(Nc3cccc(Br)c3)c2c1 | 73 | 2 | 194 | 1160 | 2390 | –

Row | SMILES | IC50 [1] [nM] | IC50 [2] [nM] | IC50 [3] [nM] | IC50 [4] [nM] | IC50 [5] [nM] | IC50 [6] [nM]
20 | C=C(C)C(=O)Nc1ccc2ncnc(Nc3cccc(Br)c3)c2c1 | – | 2220 | – | 15200 | 20700 | –
21 | CCN1CCN(CC#CC(=O)Nc2ccc3ncnc(Nc4cccc(Br)c4)c3c2)CC1 | 65 | 62 | 598 | 183 | 4600 | –
22 | CCCN(C/C=C/C(=O)Nc1ccc2ncnc(Nc3cccc(Br)c3)c2c1)CCC | 90 | 2 | 145 | 1430 | 2280 | –
23 | COC/C=C/C(=O)Nc1ccc2ncnc(Nc3cccc(Br)c3)c2c1 | 1130 | 370 | 8500 | 8830 | 12100 | –
24 | CN1CCC=C(C(=O)Nc2ccc3ncnc(Nc4cccc(Br)c4)c3c2)C1 | 115 | 478 | 2340 | 5040 | 10500 | –
25 | CC(C)N(CC#CC(=O)Nc1ccc2ncnc(Nc3cccc(Br)c3)c2c1)C(C)C | 97 | 4 | 94 | 162 | 302 | –
26 | COCOCC#CC(=O)Nc1ccc2ncnc(Nc3cccc(Br)c3)c2c1 | 59 | 92 | – | 122 | 2080 | 306
27 | O=C(C#CCN1CCOCC1)Nc1ccc2ncnc(Nc3cccc(Br)c3)c2c1 | 20 | 2 | 150 | 53 | 1660 | –
28 | C/C=C/C(=O)Nc1ccc2ncnc(Nc3cccc(Br)c3)c2c1 | – | 1100 | – | 91300 | 13100 | –
29 | O=C(/C=C/CN1CCSCC1)Nc1ccc2ncnc(Nc3cccc(Br)c3)c2c1 | 203 | 12 | 589 | 2810 | 8470 | –
30 | O=C(/C=C/Cn1cccn1)Nc1ccc2ncnc(Nc3cccc(Br)c3)c2c1 | 1120 | 568 | 1370 | 15600 | 11100 | –
31 | CN(C/C=C/C(=O)Nc1ccc2ncnc(Nc3cccc(Br)c3)c2c1)CCO | 14 | 3 | 329 | 414 | 7530 | –
32 | COCC1CCCN1CC#CC(=O)Nc1ccc2ncnc(Nc3cccc(Br)c3)c2c1 (centres undefined) | 65 | 2 | 81 | 117 | 324 | –
33 | CN(C)C/C=C/C(=O)Nc1ccc2ncnc(Nc3cccc(Br)c3)c2c1 | – | 2 | – | 301 | 2340 | –
34 | O=C(C#CCO)Nc1ccc2ncnc(Nc3cccc(Br)c3)c2c1 | – | 43 | – | 16 | – | –
35 | C=C(CN1CCOCC1)C(=O)Nc1ccc2ncnc(Nc3cccc(Br)c3)c2c1 | 107 | 3 | – | 458 | 470 | 128
36 | O=C(/C=C/CN1CCCCC1)Nc1ccc2ncnc(Nc3cccc(Br)c3)c2c1 | 106 | 4 | 182 | 1560 | 2680 | –
37 | O=C(/C=C/CN1CCC(N2CCCCC2)CC1)Nc1ccc2ncnc(Nc3cccc(Br)c3)c2c1 | 68 | 10 | 756 | 1590 | 4150 | –
38 | O=C(/C=C/N1CCOCC1)Nc1ccc2ncnc(Nc3cccc(Br)c3)c2c1 | 215 | 1020 | – | 4180 | 2020 | 1080
